Active and inactive are the calls of the source. The calls are words filed in the database; no cut-off is given here. Where only a bound is given, the exact number is not on record here.

Assay [1] in a line: Selectivity ratio of alpha-2A adrenergic receptor to guinea pig sigma1 receptor.
The species named for the next assay is Sus scrofa. Nature of the assay: Displacement of (+)-[3H]MK-801 from pig NMDA receptor PCP binding site at 1 uM. Put shortly:
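PCP site of the NMDA receptor: competition against [3H]-(+)-MK-801 in fresh pig brain cortex membranes. Test compounds at 1 μM.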

Assay [2] is described as follows: Selectivity ratio of 5-HT1A receptor to guinea pig sigma1 receptor.
Assay [3] has as its system Mus musculus. Nature of the assay: Antiallodynic activity against capsaicin-induced nocifensive behavior in mouse assessed as paw withdrawal latency to von Frey filament-induced pain at 0.5 mg/kg administered 30 mins before and measured 15 mins after capsaicin challenge. Set-up: dose 0.5 mg/kg. It is filed as functional, organism-based.
Assay [4] addresses T1, Alpha-2A adrenergic receptor (Homo sapiens, UniProt P08913).
T1 sequence (P08913 whole entry): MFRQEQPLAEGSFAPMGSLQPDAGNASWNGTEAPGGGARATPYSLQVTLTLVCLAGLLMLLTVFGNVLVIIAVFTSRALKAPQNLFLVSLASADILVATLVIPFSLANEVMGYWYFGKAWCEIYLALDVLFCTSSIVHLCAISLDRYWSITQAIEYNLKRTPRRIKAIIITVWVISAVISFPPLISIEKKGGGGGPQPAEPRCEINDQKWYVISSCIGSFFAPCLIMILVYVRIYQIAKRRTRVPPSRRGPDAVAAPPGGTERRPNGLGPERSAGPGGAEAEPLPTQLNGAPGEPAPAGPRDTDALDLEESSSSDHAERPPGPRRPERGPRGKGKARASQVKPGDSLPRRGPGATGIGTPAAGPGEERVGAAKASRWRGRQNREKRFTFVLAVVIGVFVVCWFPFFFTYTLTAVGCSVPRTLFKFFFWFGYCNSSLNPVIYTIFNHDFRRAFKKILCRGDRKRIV
Description: Binding affinity to alpha-2A adrenergic receptor.

For assay [5], the target named is T2, Alpha-1A adrenergic receptor (Homo sapiens, UniProt P35348).
T2 sequence (P35348 whole entry): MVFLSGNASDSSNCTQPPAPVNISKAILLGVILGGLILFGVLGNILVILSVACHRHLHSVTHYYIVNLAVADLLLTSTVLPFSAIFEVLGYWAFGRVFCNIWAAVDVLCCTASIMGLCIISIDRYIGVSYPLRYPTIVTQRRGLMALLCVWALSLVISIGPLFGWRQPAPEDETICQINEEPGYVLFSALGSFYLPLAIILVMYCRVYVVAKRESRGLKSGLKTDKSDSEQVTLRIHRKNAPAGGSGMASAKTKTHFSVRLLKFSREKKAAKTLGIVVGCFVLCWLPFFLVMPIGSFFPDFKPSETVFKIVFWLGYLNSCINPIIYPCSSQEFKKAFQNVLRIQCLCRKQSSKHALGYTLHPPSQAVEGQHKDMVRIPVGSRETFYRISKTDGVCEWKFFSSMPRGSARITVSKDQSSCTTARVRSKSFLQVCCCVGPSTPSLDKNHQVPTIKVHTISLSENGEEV
Nature of the assay: Binding affinity to alpha-1A adrenergic receptor.

The nature of assay [6]: Selectivity ratio of 5-HT transporter to guinea pig sigma1 receptor.
In assay [7] the target is Sodium-dependent serotonin transporter (Homo sapiens, UniProt P31645). Description: Binding affinity to 5-HT transporter.
Sequence of Sodium-dependent serotonin transporter (P31645 whole entry): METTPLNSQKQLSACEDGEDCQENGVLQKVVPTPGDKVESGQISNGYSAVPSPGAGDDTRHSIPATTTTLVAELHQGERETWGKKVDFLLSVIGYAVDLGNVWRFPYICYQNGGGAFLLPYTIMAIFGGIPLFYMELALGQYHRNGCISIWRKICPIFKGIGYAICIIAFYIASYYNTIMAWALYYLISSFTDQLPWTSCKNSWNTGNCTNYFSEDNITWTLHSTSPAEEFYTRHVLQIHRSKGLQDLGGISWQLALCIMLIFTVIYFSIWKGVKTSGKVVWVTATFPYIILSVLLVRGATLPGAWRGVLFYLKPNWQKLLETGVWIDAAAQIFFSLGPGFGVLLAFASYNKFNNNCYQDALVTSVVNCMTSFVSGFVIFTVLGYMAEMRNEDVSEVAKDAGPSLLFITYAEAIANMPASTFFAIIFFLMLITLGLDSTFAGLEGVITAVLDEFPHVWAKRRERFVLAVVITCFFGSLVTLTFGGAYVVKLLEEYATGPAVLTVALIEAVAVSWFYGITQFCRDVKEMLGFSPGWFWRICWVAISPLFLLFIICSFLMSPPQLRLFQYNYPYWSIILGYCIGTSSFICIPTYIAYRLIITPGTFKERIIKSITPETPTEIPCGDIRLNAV
Assay [8] in a line: Selectivity ratio of alpha-1A adrenergic receptor to guinea pig sigma1 receptor.
Assay [9] concerns Mus musculus. Nature of the assay: Antiallodynic activity against capsaicin-induced nocifensive behavior in mouse assessed as paw withdrawal latency to von Frey filament-induced pain at 32 mg/kg administered 30 mins before and measured 15 mins after capsaicin challenge. It counts as functional. An outline of the steps: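 Mechanical allodynia model in mice: capsaicin injected subplantarly into the midplantar surface of the right hind paw, and test compound given 30 min beforehand. Withdrawal latency to a 1 g von Frey filament was read 15 min after capsaicin. 32 mg/kg was the highest dose tested.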

Assay [10] deals with T3, 5-hydroxytryptamine receptor 1A (Homo sapiens, UniProt P08908).
T3 sequence (P08908 whole entry): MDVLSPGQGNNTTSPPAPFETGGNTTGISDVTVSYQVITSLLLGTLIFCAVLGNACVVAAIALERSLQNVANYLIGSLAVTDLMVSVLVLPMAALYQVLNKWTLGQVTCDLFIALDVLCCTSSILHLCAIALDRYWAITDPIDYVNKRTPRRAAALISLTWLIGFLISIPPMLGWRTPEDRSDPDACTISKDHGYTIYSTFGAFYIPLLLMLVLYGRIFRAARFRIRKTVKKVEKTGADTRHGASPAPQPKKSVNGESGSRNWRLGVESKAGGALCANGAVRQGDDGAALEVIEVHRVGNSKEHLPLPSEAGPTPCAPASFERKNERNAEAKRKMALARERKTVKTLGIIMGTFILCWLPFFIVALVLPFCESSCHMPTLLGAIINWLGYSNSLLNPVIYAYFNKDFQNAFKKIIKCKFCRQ
Nature of the assay: Binding affinity to 5-HT1A receptor.

Assay [11] can be described thus: Displacement of [3H]ditolylguanidine from rat liver sigma 2 receptor by scintillation counting. An outline of the steps: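 σ2 sites from rat liver homogenate, labelled with nonselective [3H]-ditolylguanidine. 500 nM unlabelled (+)-pentazocine masks σ1 sites. Competition with six test concentrations, usually in triplicate. Bound radioactivity counted by scintillation. IC50 by nonlinear regression and Ki by Cheng–Prusoff; mean ± SEM from three independent experiments for high-affinity ligands.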
(In general: Displacement assays read how much labelled ligand stays bound in the presence of the test substance.)

In assay [12] the target is Sigma non-opioid intracellular receptor 1 (Cavia porcellus, UniProt Q60492). Description: Displacement of (+)-[3H]pentazocine from guinea pig brain sigma 1 receptor after 180 mins by scintillation counting.
Sequence of Sigma non-opioid intracellular receptor 1 (Q60492 whole entry): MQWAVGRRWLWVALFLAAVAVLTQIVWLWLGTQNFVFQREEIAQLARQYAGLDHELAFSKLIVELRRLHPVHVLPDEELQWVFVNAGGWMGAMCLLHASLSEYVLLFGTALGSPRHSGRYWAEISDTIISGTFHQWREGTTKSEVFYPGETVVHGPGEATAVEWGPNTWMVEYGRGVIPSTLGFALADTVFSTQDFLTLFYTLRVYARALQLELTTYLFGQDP

A word on the IC50: it is the concentration at which inhibition is half-maximal. A higher IC50 goes with weaker potency in that assay. For orientation: Ki means the equilibrium dissociation constant of an inhibitor or competing ligand from its target. Higher therefore signals a looser hold on the target. As for `COC1Cc2c(cnn2-c2ccccc2)C2(CCN(CC3CCCCC3)CC2)O1` (configuration not stated), the Ratio in [1], in assay [2], in assay [6] and in assay [8] was 1000 in each case. In addition, the result in the assay listed under Sus scrofa and with Mus musculus [3] was inactive. Also, the IC50 in assay [4], in assay [5], in assay [7] and in assay [10] was over 1 µM in each case. In the assay with Mus musculus [9], the Activity is reported as 70%. In assay [11], affinity was put at a Ki of 0.109 µM.
Turning to `C=C(C)CCN1CCC2(CC1)OC(OC)Cc1c2cnn1-c1ccccc1` (configuration not stated), the result in the assay filed under Sus scrofa and with Mus musculus [3] was inactive. Further, the inhibitory constant (Ki) was 0.0016 µM in assay [12] and over 1 µM in assay [11]. Also, the Activity in the assay on Mus musculus [9] is 25%.

(Values after ChEMBL document CHEMBL1828572, “Combination of two pharmacophoric systems: synthesis and pharmacological evaluation of spirocyclic pyranopyrazoles with high σ₁ receptor affinity” (J Med Chem, 2011).)
